# Assay results taken from ChEMBL document CHEMBL1781992, “A novel monocarbonyl analogue of curcumin, (1E,4E)-1,5-bis(2,3-dimethoxyphenyl)penta-1,4-dien-3-one, induced cancer cell H460 apoptosis via activation of endoplasmic reticulum stress signaling pathway” (J Med Chem, 2011).
# Activity calls are given as the source filed them. No cut-off for these calls is given here.
# Experiments:
# [1] = tested on: NCI-H460; assay: Induction of CHOP mRNA expression in human NCI-H460 cells at 20 uM after 12 hrs by real time quantitative PCR analysis; type: functional, cell-based
# How it was run: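 H460 cells exposed to a concentration range for 6 or 12 h. CHOP mRNA measured by RT-PCR/qPCR and normalized to β-actin.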
# [2] = tested on: NCI-H460; assay: Induction of GRP78 mRNA expression in human NCI-H460 cells at 5 to 20 uM after 3 hrs by real time quantitative PCR analysis; type: functional, cell-based
# How it was run: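 H460 cells treated across a concentration range for 3 h. GRP78 mRNA quantified by RT-qPCR, normalized to β-actin and expressed as percent of vehicle.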
# [3] = tested on: NCI-H460; assay: Induction of apoptosis in human NCI-H460 cells at 5 to 30 uM after 24 hrs by flow cytometric analysis; type: functional, cell-based
# [4] = tested on: NCI-H460; assay: Induction of ATF-4 protein expression level in human NCI-H460 cells at 5 to 20 uM after 6 hrs by Western blot analysis; type: functional, cell-based
# How it was run: (§1)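 H460 cells exposed to 20 μM for varying times, or to a range of concentrations for 6 h. ATF-4 and XBP-1 protein measured by Western blot with actin as loading control.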
# [5] = tested on: NCI-H460; assay: Cytotoxicity against human NCI-H460 cells assessed as cell viability at 20 uM after 24 hrs by CellTiter-Glo analysis; type: functional; details: NCI-H460, 24 h, read-out: Activity
# How it was run: (§2)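 H460 cells (5 × 10^3/well) seeded overnight, then given fresh medium containing compound from DMSO stock (final 5, 10, 20 μM; 2.5–30 μM in the figure) for 24 h. Viability measured with CellTiter-Glo and expressed as percent of vehicle-treated cells; Student's t test.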
# [6] = tested on: NCI-H460; assay: Induction of apoptosis in human NCI-H460 cells assessed as early apoptotic cells at 10 uM after 6 hrs by annexinV-propidium iodide staining based flow cytometric analysis relative to control; type: functional
# How it was run: (§3)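 H460 cells plated for 6 h, then treated with 5, 10 or 20 μM. Cells washed, trypsin-EDTA detached and resuspended in PBS, then stained with annexin V and propidium iodide plus RNase and 0.1% Triton X-100 for 30 min at 37 °C before flow cytometry. Figure legend gives 6 h incubation.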
# [7] = tested on: NCI-H460; assay: Induction of apoptosis in human NCI-H460 cells assessed as early apoptotic cells at 20 uM after 6 hrs by annexinV-propidium iodide staining based flow cytometric analysis relative to control; type: functional; how it was run: as §3
# [8] = tested on: NCI-H460; assay: Induction of GRP78 protein expression in human NCI-H460 cells at 5 to 20 uM after 3 hrs by Western blot analysis; type: functional, cell-based
# How it was run: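 H460 cells treated for 3 h; GRP78 protein detected by Western blot with actin as loading control.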
# [9] = tested on: NCI-H460; assay: Induction of apoptosis in human NCI-H460 cells assessed as non-viable necrotic cells at 20 uM after 6 hrs by annexinV-propidium iodide staining based flow cytometric analysis relative to control; type: functional; how it was run: as §3
# [10] = tested on: NCI-H460; assay: Induction of apoptosis in human NCI-H460 cells assessed as non-viable necrotic cells at 10 uM after 6 hrs by annexinV-propidium iodide staining based flow cytometric analysis relative to control; type: functional; how it was run: as §3
# [11] = tested on: NCI-H460; assay: Induction of apoptosis in human NCI-H460 cells assessed as viable cells at 20 uM after 6 hrs by annexinV-propidium iodide staining based flow cytometric analysis relative to control; type: functional; details: NCI-H460, 6 h, read-out: Activity; how it was run: as §3
# [12] = tested on: NCI-H460; assay: Cytotoxicity against human NCI-H460 cells after 72 hrs by MTT assay; type: functional, cell-based; details: NCI-H460, 72 h
# How it was run: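 H460 cells grown in RPMI 1640 with 5% FBS at 37 °C, 10% CO2, treated 24 h after seeding. Compounds in DMSO diluted into medium at final 100, 33.3, 11.1 and 3.7 μg/mL for 72 h. MTT (5 mg/mL in 0.9% NaCl) added for 3 h, formazan dissolved in DMSO and read at 570 nm; IC50 derived.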
# [13] = tested on: NCI-H460; assay: Induction of apoptosis in human NCI-H460 cells assessed as activation of caspase 3 activity at 20 uM after 24 hrs by Western blot analysis; type: functional, cell-based
# [14] = tested on: NCI-H460; assay: Induction of apoptosis in human NCI-H460 cells assessed as viable cells at 10 uM after 6 hrs by annexinV-propidium iodide staining based flow cytometric analysis relative to control; type: functional; details: NCI-H460, 6 h, read-out: Activity; how it was run: as §3
# [15] = molecular target: Transcription factor Jun (Homo sapiens) (UniProt P05412); assay: Induction of c-Jun phosphorylation in human NCI-H460 cells at 20 uM after 12 hrs by Western blot analysis; type: cell-based
# How it was run: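 H460 cells cultured in RPMI 1640 with 5% heat-inactivated FBS at 37 C, 10% CO2; exposed to 20 μM for a time course. Lysed at 0 C in Tris-HCl pH 7.4 buffer with NP40, SDS, and protease/phosphatase inhibitors. Phospho-c-Jun detected by Western blot with chemiluminescence, actin as loading control; band density quantified.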
# [16] = tested on: NCI-H460; assay: Induction of apoptosis in human NCI-H460 cells assessed as late apoptotic cells at 20 uM after 6 hrs by annexinV-propidium iodide staining based flow cytometric analysis relative to control; type: functional; how it was run: as §3
# [17] = tested on: NCI-H460; assay: Induction of apoptosis in human NCI-H460 cells assessed as non-viable necrotic cells at 5 uM after 6 hrs by annexinV-propidium iodide staining based flow cytometric analysis relative to control; type: functional; how it was run: as §3
# [18] = tested on: NCI-H460; assay: Induction of apoptosis in human NCI-H460 cells assessed as viable cells at 5 uM after 6 hrs by annexinV-propidium iodide staining based flow cytometric analysis relative to control; type: functional; details: NCI-H460, 6 h, read-out: Activity; how it was run: as §3
# [19] = tested on: NCI-H460; assay: Cytotoxicity against human NCI-H460 cells assessed as reduction of cell viability at 5 to 30 uM after 24 hrs by CellTiter-Glo analysis; type: functional, cell-based; how it was run: as §2
# [20] = tested on: NCI-H460; assay: Decrease in p53 expression in human NCI-H460 cells at 20 uM after 12 hrs by Western blot analysis; type: functional, cell-based
# How it was run: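 H460 cells exposed to 20 μM for varying times, or to a range of concentrations for 12 h. Lysates made in Tris-HCl pH 7.4/NaCl/NP40/SDS buffer with protease and phosphatase inhibitors, then probed for p53 by Western blot with chemiluminescent detection; bands quantified by densitometry.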
# [21] = tested on: NCI-H460; assay: Induction of apoptosis in human NCI-H460 cells assessed as late apoptotic cells at 10 uM after 6 hrs by annexinV-propidium iodide staining based flow cytometric analysis relative to control; type: functional; how it was run: as §3
# [22] = tested on: NCI-H460; assay: Induction of apoptosis in human NCI-H460 cells at 20 uM after 6 hrs by flow cytometric analysis; type: functional; how it was run: as §3
# [23] = tested on: NCI-H460; assay: Induction of apoptosis in human NCI-H460 cells assessed as activation of caspase 9 activation at 20 uM after 24 hrs by Western blot analysis; type: functional, cell-based
# [24] = tested on: NCI-H460; assay: Cytotoxicity against human NCI-H460 cells assessed as reduction of cell viability at 5 to 20 uM after 24 hrs by CellTiter-Glo analysis; type: functional, cell-based; how it was run: as §2
# [25] = tested on: NCI-H460; assay: Induction of apoptosis in human NCI-H460 cells assessed as early apoptotic cells at 5 uM after 6 hrs by annexinV-propidium iodide staining based flow cytometric analysis relative to control; type: functional; how it was run: as §3
# [26] = tested on: NCI-H460; assay: Induction of XBP-1 protein expression level in human NCI-H460 cells at 5 to 20 uM after 6 hrs by Western blot analysis; type: functional, cell-based; how it was run: as §1
# [27] = tested on: NCI-H460; assay: Induction of CHOP protein expression in human NCI-H460 cells at 20 uM after 6 to 24 hrs by Western blot analysis; type: functional, cell-based
# How it was run: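 H460 cells treated for 6–24 h, or across a range of concentrations. CHOP protein measured by Western blot, densitometry expressed as percent of control; Student's t test.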
# [28] = tested on: NCI-H460; assay: Induction of apoptosis in human NCI-H460 cells assessed as late apoptotic cells at 5 uM after 6 hrs by annexinV-propidium iodide staining based flow cytometric analysis relative to control; type: functional; how it was run: as §3
# Chain of Transcription factor Jun (Homo sapiens) (P05412 whole entry): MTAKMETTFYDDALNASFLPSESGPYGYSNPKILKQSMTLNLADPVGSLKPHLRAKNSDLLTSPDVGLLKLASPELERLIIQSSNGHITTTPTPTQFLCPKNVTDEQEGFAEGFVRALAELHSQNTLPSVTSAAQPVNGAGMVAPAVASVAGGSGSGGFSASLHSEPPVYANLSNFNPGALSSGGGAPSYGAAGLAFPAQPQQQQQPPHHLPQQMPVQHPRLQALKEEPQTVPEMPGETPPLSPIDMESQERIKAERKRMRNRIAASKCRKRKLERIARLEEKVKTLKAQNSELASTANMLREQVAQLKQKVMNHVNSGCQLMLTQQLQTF
structure (smiles),measurement,setting,value
COc1cc(/C=C/C(=O)CC(=O)/C=C/c2ccc(O)c(OC)c2)ccc1O [CURCUMIN],Activity,[1],inactive
same,Activity,[2],inactive
same,Activity,[3],inactive
same,Activity,[4],inactive
same,viability at 20 µM,[5],70%
same,Activity,[6],8.57%
same,Activity,[7],12.02%
same,Activity,[8],inactive
same,Activity,[9],0.32%
same,Activity,[10],0.23%
same,viability at 20 µM,[11],83.6%
same,IC50,[12],20.3 µM
same,Activity,[13],inactive
same,viability at 10 µM,[14],89.2%
same,Activity,[15],inactive
same,Activity,[16],4.06%
same,Activity,[17],0.46%
same,viability at 5 µM,[18],87.9%
same,Activity,[19],inactive
same,Activity,[20],inactive
same,Activity,[21],2.06%
same,Activity,[22],12.02%
same,Activity,[23],inactive
same,Activity,[24],inactive
same,Activity,[25],7.97%
same,Activity,[26],inactive
same,Activity,[27],inactive
same,Activity,[28],3.66%
O=C(/C=C/c1ccccc1Br)/C=C/c1ccccc1Br,IC50,[12],5.78 µM
CN(C)CCCOc1ccc(/C=C2\CC/C(=C\c3ccc(OCCCN(C)C)cc3)C2=O)cc1,IC50,[12],8.31 µM
